Laboratory results published in ChEMBL document CHEMBL5649170, “Sustained microglial depletion with CSF1R inhibitor impairs parenchymal plaque development in an Alzheimer's disease model” (Nat Commun, 2019).
pIC50: −log10 of the molar value. Activity calls are given as the source filed them. No cut-off for these calls is given here.

What was measured:
[1] = target: Receptor-type tyrosine-protein kinase FLT3 (Homo sapiens, UniProt P36888); assay: Inhibition of FLT3 (unknown origin)
[2] = target: G protein-coupled receptor kinase 3 (Homo sapiens, UniProt P35626); assay: Inhibition of ADRBK2 (unknown origin)
AMPK alpha2/beta1/gamma1 = AMPK alpha2/beta1/gamma1 (Homo sapiens, UniProt P54619+P54646+Q9Y478); assay: Inhibition of AMPK_A2/B1/G1 (unknown origin); type: protein-complex assay
Chain of AMPK alpha2/beta1/gamma1 (P54646 whole entry): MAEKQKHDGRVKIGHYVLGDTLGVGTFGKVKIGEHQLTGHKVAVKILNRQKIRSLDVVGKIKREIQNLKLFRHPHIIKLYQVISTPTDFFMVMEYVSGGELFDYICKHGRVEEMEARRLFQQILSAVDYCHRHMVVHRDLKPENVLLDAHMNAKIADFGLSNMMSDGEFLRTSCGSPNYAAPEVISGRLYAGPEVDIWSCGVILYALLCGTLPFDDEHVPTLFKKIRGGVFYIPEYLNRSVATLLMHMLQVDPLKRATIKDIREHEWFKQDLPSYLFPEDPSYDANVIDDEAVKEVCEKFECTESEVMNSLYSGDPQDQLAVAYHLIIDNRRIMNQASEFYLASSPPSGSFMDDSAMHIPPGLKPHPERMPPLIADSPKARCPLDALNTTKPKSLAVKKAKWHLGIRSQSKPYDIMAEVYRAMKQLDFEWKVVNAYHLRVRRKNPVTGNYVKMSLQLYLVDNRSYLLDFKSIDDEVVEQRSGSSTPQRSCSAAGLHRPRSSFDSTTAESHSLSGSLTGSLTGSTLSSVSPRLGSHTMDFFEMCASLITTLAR
Chain of AMPK alpha2/beta1/gamma1 (P54619 whole entry): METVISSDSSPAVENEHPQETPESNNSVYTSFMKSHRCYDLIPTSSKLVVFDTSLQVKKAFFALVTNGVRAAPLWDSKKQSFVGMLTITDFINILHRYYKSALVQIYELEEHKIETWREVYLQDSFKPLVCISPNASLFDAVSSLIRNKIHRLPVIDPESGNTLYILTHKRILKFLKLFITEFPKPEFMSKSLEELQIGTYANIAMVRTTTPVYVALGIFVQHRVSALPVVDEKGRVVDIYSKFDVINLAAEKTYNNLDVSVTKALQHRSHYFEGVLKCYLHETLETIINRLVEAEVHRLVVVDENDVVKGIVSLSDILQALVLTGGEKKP
Chain of AMPK alpha2/beta1/gamma1 (Q9Y478 whole entry): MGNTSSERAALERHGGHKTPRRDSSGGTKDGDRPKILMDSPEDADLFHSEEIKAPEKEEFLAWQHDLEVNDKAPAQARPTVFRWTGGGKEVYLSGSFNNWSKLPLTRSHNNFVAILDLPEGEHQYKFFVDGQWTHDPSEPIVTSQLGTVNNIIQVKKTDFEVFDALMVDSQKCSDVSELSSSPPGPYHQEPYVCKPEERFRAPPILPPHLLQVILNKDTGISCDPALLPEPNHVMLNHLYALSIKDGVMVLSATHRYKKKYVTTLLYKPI

[3] = target: Death-associated protein kinase 3 (Homo sapiens, UniProt O43293); assay: Inhibition of DAPK3 (unknown origin)
Ephrin type-B receptor 4 = Ephrin type-B receptor 4 (Homo sapiens, UniProt P54760); assay: Inhibition of EPHB4 (unknown origin)
Chain of Ephrin type-B receptor 4 (P54760 whole entry): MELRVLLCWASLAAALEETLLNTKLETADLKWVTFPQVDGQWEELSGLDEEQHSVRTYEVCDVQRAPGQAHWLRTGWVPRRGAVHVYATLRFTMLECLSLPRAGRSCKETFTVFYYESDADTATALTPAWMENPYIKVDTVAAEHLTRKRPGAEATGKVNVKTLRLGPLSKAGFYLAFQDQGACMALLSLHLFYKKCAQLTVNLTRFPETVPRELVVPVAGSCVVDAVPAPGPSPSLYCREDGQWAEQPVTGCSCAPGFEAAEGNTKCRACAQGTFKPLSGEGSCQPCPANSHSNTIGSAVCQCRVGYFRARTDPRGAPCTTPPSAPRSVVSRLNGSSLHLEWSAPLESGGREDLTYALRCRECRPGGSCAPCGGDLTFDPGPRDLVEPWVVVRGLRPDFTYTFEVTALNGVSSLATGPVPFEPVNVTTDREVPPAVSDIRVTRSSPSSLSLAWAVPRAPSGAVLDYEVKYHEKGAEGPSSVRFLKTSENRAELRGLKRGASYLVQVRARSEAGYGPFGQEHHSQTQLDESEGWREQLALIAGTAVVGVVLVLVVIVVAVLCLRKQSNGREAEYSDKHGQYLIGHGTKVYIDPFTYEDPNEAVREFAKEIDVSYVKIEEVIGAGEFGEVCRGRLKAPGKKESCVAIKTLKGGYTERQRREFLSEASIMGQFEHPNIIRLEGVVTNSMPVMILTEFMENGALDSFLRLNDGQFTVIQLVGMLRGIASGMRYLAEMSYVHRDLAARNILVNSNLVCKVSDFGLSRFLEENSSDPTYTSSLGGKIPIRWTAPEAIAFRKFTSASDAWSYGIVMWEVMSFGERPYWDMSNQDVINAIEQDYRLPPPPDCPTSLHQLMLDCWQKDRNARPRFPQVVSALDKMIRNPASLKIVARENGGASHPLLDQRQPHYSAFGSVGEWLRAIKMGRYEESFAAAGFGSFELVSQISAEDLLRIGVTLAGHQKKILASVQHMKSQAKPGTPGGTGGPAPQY

[4] = target: Interleukin-1 receptor-associated kinase 4 (Homo sapiens, UniProt Q9NWZ3); assay: Inhibition of IRAK4 (unknown origin)
Chain of Interleukin-1 receptor-associated kinase 4 (Q9NWZ3 whole entry): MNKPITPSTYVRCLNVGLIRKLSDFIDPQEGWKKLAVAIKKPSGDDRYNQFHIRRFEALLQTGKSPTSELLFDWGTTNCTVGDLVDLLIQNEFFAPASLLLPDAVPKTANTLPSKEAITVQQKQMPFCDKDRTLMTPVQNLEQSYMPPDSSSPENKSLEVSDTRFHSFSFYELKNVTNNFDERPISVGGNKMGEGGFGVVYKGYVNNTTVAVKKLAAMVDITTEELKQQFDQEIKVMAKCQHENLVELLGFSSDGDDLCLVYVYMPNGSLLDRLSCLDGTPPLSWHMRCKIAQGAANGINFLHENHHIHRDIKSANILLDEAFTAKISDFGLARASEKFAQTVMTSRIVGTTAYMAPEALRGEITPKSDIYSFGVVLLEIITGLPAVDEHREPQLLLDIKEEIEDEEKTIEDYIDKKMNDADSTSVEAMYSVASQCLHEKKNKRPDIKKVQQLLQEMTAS

[5] = target: Mitogen-activated protein kinase 13 (Homo sapiens, UniProt O15264); assay: Inhibition of MAPK13 (unknown origin)
[6] = target: Serine/threonine-protein kinase Nek6 (Homo sapiens, UniProt Q9HC98); assay: Inhibition of NEK6 (unknown origin)
[7] = target: PI3-kinase p110-delta/p85-alpha (Homo sapiens, UniProt O00329); assay: Inhibition of PIK3CD/PIK3R1 (unknown origin); type: protein-complex assay
[8] = target: T1, Protein kinase C beta type (Homo sapiens, UniProt P05771); assay: Inhibition of PRKCB1 (unknown origin)
T1 sequence (P05771 whole entry): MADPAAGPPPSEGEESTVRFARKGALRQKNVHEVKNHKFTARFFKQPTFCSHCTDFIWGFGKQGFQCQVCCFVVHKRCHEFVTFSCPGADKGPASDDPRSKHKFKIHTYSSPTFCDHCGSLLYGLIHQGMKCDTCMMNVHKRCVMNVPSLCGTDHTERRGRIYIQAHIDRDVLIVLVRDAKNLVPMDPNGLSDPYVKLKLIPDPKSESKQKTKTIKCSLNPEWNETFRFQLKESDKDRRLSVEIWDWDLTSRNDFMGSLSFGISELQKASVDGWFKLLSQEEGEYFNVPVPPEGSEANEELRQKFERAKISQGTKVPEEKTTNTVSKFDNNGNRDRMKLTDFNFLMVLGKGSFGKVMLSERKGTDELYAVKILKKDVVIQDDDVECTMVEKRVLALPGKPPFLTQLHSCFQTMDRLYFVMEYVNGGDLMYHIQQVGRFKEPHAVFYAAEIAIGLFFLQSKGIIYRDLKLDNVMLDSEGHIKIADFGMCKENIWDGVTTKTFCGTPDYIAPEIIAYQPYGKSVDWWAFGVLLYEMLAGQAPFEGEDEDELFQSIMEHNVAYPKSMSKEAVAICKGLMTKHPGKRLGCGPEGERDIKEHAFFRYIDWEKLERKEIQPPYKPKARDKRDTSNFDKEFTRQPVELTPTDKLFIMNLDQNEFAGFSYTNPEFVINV

[9] = target: T1, Protein kinase C beta type; assay: Inhibition of PRKCB2 (unknown origin)
[10] = target: Rho-associated protein kinase 2 (Homo sapiens, UniProt O75116); assay: Inhibition of ROCK2 (unknown origin)
SRSF protein kinase 2 = SRSF protein kinase 2 (Homo sapiens, UniProt P78362); assay: Inhibition of SRPK2 (unknown origin)
Chain of SRSF protein kinase 2 (P78362 whole entry): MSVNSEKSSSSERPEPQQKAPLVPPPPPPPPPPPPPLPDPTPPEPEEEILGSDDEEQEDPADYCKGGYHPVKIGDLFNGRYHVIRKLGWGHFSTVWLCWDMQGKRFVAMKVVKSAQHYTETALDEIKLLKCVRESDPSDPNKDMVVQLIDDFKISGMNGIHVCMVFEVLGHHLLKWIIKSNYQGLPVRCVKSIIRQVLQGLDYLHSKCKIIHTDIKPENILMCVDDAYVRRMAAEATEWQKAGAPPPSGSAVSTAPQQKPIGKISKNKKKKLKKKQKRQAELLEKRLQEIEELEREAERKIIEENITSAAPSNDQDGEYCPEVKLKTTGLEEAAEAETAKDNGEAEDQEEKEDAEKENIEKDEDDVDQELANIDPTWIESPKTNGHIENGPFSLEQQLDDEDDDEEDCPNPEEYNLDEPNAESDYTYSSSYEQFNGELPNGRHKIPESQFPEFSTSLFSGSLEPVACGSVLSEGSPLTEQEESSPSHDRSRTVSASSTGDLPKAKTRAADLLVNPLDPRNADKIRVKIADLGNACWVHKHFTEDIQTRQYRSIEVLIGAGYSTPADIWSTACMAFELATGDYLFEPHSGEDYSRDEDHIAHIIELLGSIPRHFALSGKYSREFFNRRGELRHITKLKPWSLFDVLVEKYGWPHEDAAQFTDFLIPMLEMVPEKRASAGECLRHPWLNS

[11] = target: Tyrosine-protein kinase ZAP-70 (Homo sapiens, UniProt P43403); assay: Inhibition of ZAP70 (unknown origin)
[12] = Clearance in female rat at 1.13 mg/kg, iv administered as single dose; type: ADME, organism-based; settings: in vivo
[13] = AUC (0 to infinity) in female rat at 45 mg/kg, po administered as single dose via gavage; type: ADME, organism-based; settings: in vivo
[14] = Cmax in mouse at 45 mg/kg, po administered as single dose via gavage; type: ADME, organism-based; settings: in vivo
[15] = Toxicity in wildtype mouse assessed as number of entries to center zone at 1200 ppm administered as rodent chow for 10 to 24 weeks by Open field test (reference value: 19 to 63); settings: in vivo, po, time 10-24 weeks
[16] = Toxicity in wildtype mouse assessed as number of triads at 1200 ppm administered as rodent chow for 10 to 24 weeks by Y-maze test (reference value: 4 to 9); settings: in vivo, po, time 10-24 weeks
[17] = target: T2, Macrophage colony-stimulating factor 1 receptor (Mus musculus) (UniProt P09581); assay: In vivo inhibition of CSF1R in wildtype mouse assessed as microglial elimination in cortex at 1200 ppm administered as rodent chow for 10 weeks by […] based confocal microscopic analysis relative to control; type: functional; parameters: scale not given: the % may be the effect or the level left; settings: route po
T2 sequence (whole entry): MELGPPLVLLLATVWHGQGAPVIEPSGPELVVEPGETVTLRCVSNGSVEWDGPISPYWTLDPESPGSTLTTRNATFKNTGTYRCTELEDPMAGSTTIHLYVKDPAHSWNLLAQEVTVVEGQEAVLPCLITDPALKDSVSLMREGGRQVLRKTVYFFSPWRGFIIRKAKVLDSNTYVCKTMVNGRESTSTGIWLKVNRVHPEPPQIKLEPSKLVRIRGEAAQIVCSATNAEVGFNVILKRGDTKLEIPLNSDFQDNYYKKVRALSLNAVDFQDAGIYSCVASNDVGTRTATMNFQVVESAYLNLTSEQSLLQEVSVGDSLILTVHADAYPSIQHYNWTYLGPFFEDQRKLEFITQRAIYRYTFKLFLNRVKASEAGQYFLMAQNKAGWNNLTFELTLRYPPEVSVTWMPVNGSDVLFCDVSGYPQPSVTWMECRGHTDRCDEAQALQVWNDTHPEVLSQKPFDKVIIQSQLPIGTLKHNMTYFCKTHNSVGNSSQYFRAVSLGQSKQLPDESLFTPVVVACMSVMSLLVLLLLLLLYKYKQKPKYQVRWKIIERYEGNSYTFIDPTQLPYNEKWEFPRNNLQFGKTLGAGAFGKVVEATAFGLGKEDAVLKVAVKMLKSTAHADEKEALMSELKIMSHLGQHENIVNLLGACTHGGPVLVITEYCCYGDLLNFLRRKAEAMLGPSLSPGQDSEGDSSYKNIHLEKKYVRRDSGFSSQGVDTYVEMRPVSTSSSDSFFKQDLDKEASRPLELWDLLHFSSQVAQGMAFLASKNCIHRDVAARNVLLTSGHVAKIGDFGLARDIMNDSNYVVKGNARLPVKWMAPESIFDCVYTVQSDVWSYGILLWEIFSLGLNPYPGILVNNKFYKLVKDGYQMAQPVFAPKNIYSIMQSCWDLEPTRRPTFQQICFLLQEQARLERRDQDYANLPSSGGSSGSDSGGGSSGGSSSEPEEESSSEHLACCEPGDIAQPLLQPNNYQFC

[18] = Effect on C1qa gene expression in 5XFAD mouse thalamus at 1200 ppm administered as rodent chow starting from 1.5 months and measured after 7 months by RNA-Seq analysis (reference value: 36.243 to 61.660 RPKM); type: functional; settings: route po, time 5.5 months, 4015 h
In short: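 WT and 5xFAD mice were treated with 1200 ppm PLX5622 chow or control chow from 1.5 to 7 months of age. Brains were microdissected into cortex, hippocampus and thalamus, and RNA was extracted from tissue powder. Whole-transcriptome RNA-Seq libraries were sequenced, with n = 4 per group per region (48 samples).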

[19] = Effect on Cst7 gene expression in wild type mouse thalamus at 1200 ppm administered as rodent chow starting from 1.5 months and measured after 7 months by RNA-Seq analysis (reference value: 0 to 1.803 RPKM); type: functional; settings: route po, time 5.5 months, 4015 h
[20] = Prevention of St8sia5 gene downregulation in 5XFAD mouse hippocampus assessed as percent change in Reads Per kilo base per Million mapped reads at 1200 ppm administered as rodent chow starting from 1.5 months and measured after 7 months by RNA-Seq analysis (reference value: 42.024 to 86.833 %); type: functional; settings: route po, time 5.5 months, 4015 h
[21] = Prevention of Pcdhac1 gene downregulation in 5XFAD mouse hippocampus assessed as percent change in Reads Per kilo base per Million mapped reads at 1200 ppm administered as rodent chow starting from 1.5 months and measured after 7 months by RNA-Seq analysis (reference value: 43.082 to 72.354 %); type: functional; settings: route po, time 5.5 months, 4015 h
[22] = Prevention of Chrm3 gene downregulation in 5XFAD mouse hippocampus assessed as percent change in Reads Per kilo base per Million mapped reads at 1200 ppm administered as rodent chow starting from 1.5 months and measured after 7 months by RNA-Seq analysis (reference value: 46.176 to 86.158 %); type: functional; settings: route po, time 5.5 months, 4015 h
Mus musculus = assay: Prevention of Gls gene downregulation in 5XFAD mouse hippocampus at 1200 ppm administered as rodent chow starting from 1.5 months and measured after 7 months by Nanostring analysis; type: functional, tissue-based; settings: route po, time 5.5 months

Chain of Receptor-type tyrosine-protein kinase FLT3 (P36888 whole entry): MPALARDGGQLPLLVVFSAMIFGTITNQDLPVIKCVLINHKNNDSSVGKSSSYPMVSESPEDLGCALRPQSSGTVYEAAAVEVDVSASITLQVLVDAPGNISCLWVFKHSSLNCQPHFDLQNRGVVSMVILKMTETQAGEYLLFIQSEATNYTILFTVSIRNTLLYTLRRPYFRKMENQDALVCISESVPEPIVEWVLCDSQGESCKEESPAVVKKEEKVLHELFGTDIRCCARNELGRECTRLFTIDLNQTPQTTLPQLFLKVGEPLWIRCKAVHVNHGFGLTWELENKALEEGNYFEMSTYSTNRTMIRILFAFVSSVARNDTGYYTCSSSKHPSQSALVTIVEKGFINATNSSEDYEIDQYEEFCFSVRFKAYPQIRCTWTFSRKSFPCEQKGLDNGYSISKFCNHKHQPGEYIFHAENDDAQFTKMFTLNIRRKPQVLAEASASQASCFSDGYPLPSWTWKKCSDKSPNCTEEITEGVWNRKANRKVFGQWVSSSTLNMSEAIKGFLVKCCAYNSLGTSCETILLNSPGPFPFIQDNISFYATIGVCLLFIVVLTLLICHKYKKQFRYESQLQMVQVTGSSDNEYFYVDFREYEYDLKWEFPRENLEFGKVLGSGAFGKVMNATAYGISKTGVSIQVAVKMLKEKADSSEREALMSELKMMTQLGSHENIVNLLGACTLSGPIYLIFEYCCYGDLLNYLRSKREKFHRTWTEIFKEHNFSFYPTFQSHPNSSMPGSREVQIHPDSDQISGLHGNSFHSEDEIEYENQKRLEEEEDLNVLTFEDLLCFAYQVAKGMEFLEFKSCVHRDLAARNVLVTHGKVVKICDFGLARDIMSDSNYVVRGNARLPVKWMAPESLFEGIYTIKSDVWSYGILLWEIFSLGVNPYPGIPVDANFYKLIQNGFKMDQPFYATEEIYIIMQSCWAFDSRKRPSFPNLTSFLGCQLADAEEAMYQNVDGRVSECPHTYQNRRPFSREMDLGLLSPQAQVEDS

With `COc1ncc(F)cc1CNc1ccc(Cc2c[nH]c3ncc(C)cc23)c(F)n1` [PLX-5622] the pIC50 [1] was 6.41, the pIC50 [2] was under 6.00 and the pIC50 (AMPK alpha2/beta1/gamma1) was under 6.00. For the same compound, the pIC50 [3] was under 6.00, the pIC50 (Ephrin type-B receptor 4) was under 6.00 and the pIC50 [4] was under 6.00. It also gave a pIC50 [5] of under 6.00, a pIC50 [6] of under 6.00 and a pIC50 [7] of under 6.00. It also gave a pIC50 [8] of under 6.00, a pIC50 [9] of under 6.00 and a pIC50 [10] of under 6.00. It also gave a pIC50 (SRSF protein kinase 2) of under 6.00, a pIC50 [11] of under 6.00 and a clearance [12] of 3.7 mL/min/kg. It also gave an AUC(0-inf) [13] of 181 µg·h/mL, a Cmax [14] of 26300 ng/mL and an Activity [15] of 14. For the same compound, the Activity [16] was 3, the Activity [17] was over 99% and the Activity [18] was 0.199 RPKM. The Activity [19] was 0 RPKM, the Activity [20] was 74.641% and the Activity [21] was 76.485%. The Activity [22] was 85.99% and the Activity (Mus musculus) was “Active”.
